Reference: paper PMC6044781 (ACS Omega, 2017)
pIC50, pKd: −log10 of the molar value. Read-outs that look alike come from different tables or passages of the source.

Assays:
[1] = test system: h-telo 22-mer quadruplex (DNA, G4) AGGGTTAGGGTTAGGGTTAGGG; assay: ITC; settings: 25 mM KCl; 10 mM sodium cacodylate, 0.5 mM EDTA, pH 7.0, 25 °C
[2] = test system: h-telo 12-mer quadruplex (DNA, G4) TAGGGTTAGGGT; assay: ITC; settings: 25 mM KCl; 10 mM sodium cacodylate, 0.5 mM EDTA, pH 7.0, 25 °C
[3] = test system: 26-mer duplex DNA (DNA, duplex) CAATCGGATCGAATTCGATCCGATTG; assay: ITC; settings: 25 mM KCl; 10 mM sodium cacodylate, 0.5 mM EDTA, pH 7.0, 25 °C
[4] = test system: F22T (5′-fluorescein-AGGGTTAGGGTTAGGGTTAGGG-3′-TAMRA) G-quadruplex; assay: FRET melting assay, F22T; assay type: binding, human; settings: 2 μM ligand; for ΔTm F22T: no competitor; for ΔTm F22TComp22: with competitor complementary strand Compl 22
Method in brief: (§1)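 Dual-labelled oligos (5′-fluorescein/3′-TAMRA) at 0.25 μM in 10 mM sodium cacodylate, 0.5 mM EDTA, 25 mM KCl, pH 7.0, with or without 2 μM test compound. For competitor runs, each oligo was preincubated 24 h at 25 °C with 2 μM unlabelled complementary strand. Excitation 480 nm, emission 520 nm, read at 1 °C steps from 25 to 95 °C with 60 s equilibration per reading. ΔTm is the average of three determinations.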

[5] = test system: F12T (5′-fluorescein-TAGGGTTAGGGT-3′-TAMRA) G-quadruplex; assay: FRET melting assay, F12T; assay type: binding, human; settings: 2 μM ligand; for ΔTm F12T: no competitor; for ΔTm F12TComp12: with competitor complementary strand Compl 12
Method in brief: as §1

[6] = test system: h-telo 22-mer quadruplex; assay: ITC with h-telo 22-mer quadruplex; assay type: binding, human; settings: for binding equilibrium constants from microcalorimetry: h-telo 22-mer quadruplex; for binding constant Ka × 10^6: h-telo 22-mer, 25 °C
Method in brief: (§2)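 Isothermal titration calorimetry at 25 °C in cacodylate/EDTA/KCl buffer, pH 7.0; solutions degassed under vacuum (160 mbar, 10 min). Test compound at 4 × 10^-4 M was injected in 5–10 μL aliquots (20 s each, 240 s apart, 60 s initial delay, 381 rpm) into DNA: 22-mer and 26-mer duplex at 1.0 × 10^-5 M, 12-mer at 0.5 × 10^-5 M. Dilution heat was subtracted and data fitted to a single-site model. Ka is mean ± SD of three runs.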

[7] = test system: h-telo 12-mer quadruplex; assay: ITC with h-telo 12-mer quadruplex; assay type: binding, human; settings: 25 °C, BMSG-SH-3: first line of two
Method in brief: as §2

[8] = test system: duplex DNA 26-mer; assay: ITC with duplex DNA 26-mer; assay type: binding; settings: for binding constant Ka × 10^6: duplex DNA 26-mer, 25 °C
Method in brief: as §2

[9] = test system: h-telo 22-mer quadruplex; assay: SPR with h-telo 22-mer; assay type: binding, human; settings: for KA: h-telo 22-mer, 25 °C, error ±15%; for KA h-telo 22/KA dsDNA: selectivity 22-mer quadruplex over DNA duplex, SPR
Method in brief: (§3)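 Surface plasmon resonance on streptavidin chips carrying 5′-biotin-T9-linked 22-mer telomeric or 26-mer duplex DNA, annealed at 95 °C and slowly cooled in 10 mM HEPES, 100 mM KCl, 0.005% IGEPAL, pH 7.4. Surfaces equilibrated 2 h at 20 μL/min, 25 °C. Test compound (1.0 × 10^-9 to 10^-6 M) injected for 300 s in random order; regeneration with 1 M NaCl in 50 mM NaOH. Sensorgrams fitted to a two-site model. Selectivity is the ratio of G4 to duplex binding constants. Triplicate runs, mean ± SEM.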

[10] = test system: duplex DNA 26-mer; assay: SPR with duplex DNA 26-mer; assay type: binding; settings: 25 °C, error ±15%
Method in brief: as §3

[11] = test system: telomerase (from A549 cells); assay: TRAP-Lig assay; assay type: biochemical, human; settings: read-out: TRAP assay IC50; telomerase inhibition, ligand 1–50 μM
[12] = test system: A549 cells; assay: MTT cell survival assay, A549; assay type: cell-based; settings: Homo sapiens
Method in brief: (§4)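 MTT survival assay: cells treated with increasing concentrations of test compound for 48 or 72 h at 37 °C. Medium was then replaced with fresh medium containing MTT for 4 h, formazan dissolved in DMSO, and absorbance read at 570 nm. IC50 determined at each time point.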

[13] = test system: HeLa cells; assay: MTT cell survival assay, HeLa; assay type: cell-based; settings: Homo sapiens
Method in brief: as §4

[14] = test system: HEK 293T cells; assay: MTT cell survival assay, HEK 293T; assay type: cell-based; settings: Homo sapiens
Method in brief: as §4

[15] = test system: HeLa cells; assay: Cell cycle analysis by flow cytometry; assay type: cell-based, human; settings: 1 μM, 24 h; for G2/M phase arrest (G2): control 7.6%
[16] = test system: HeLa cells; assay: Annexin V-FITC/PI apoptosis assay; assay type: cell-based, human; settings: 1 μM, 24 h
Method in brief: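 HeLa cells seeded at 2 × 10^5 per 60 mm plate and treated with test compound at 1 μM. After 24 h, cells were harvested, washed twice in PBS and resuspended at 1 × 10^6 cells/mL in kit buffer. Annexin V-FITC/PI staining for 15 min in the dark at room temperature; Annexin V–FITC labelling quantified. Values are mean ± SEM.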

[17] = A549, 48 h, read-out: IC50 at 48 h
[18] = A549, 72 h, read-out: IC50 at 72 h

Compound	Ka [1]	Ka [2]	ΔTm F22T [4] [°C]	ΔTm F22TComp22 [4] [°C]	ΔTm F12T [5] [°C]	ΔTm F12TComp12 [5] [°C]	binding equilibrium constants from microcalorimetry [6] [µM]	binding constant Ka × 10^6 [6]	binding constant Ka × 10^6 [7]	binding constant Ka × 10^6 [8]	KA [9]	KA h-telo 22/KA dsDNA [9]	KA [10]	pKd [10]	pIC50 [11]	pIC50 [12, 17]	pIC50 [12, 18]	pIC50 ([13]; 48 h, read-out: IC50 at 48 h)	pIC50 ([13]; 72 h, read-out: IC50 at 72 h)	pIC50 ([14]; 48 h, read-out: IC50 at 48 h)	also measured
CN1CCN(c2ccc3nc(-c4ccc(N5C(=O)c6ccc7c8c(ccc(c68)C5=O)C(=O)N(c5ccc(-c6nc8ccc(N9CCN(C)CC9)cc8[nH]6)cc5)C7=O)cc4)[nH]c3c2)CC1 [BBZ-ARO, 2,7-Bis(4-(6-(4-methylpiperazin-1-yl)-1H-benzo[d]imidazol-2-yl)phenyl)benzo[lmn][3,8]phenanthroline-1,3,6,8(2H,7H)-tetraone]	8.47 ± 0.65 × 10^6 M^-1	6.63 ± 2.39 × 10^6 M^-1	14 ± 0.5	16 ± 1.6	13 ± 1.4	15 ± 0.5	8.47	8.47 ± 0.65 10^6 M^–1	6.63 ± 2.39 10^6 M^–1	0.05 ± 0.65 10^6 M^–1	9.5 × 10^7 M^–1	158.3	0.6 × 10^6 M^–1	4.44	5.34	4.58	4.71	4.61	4.69	4.11	Ka [3]: 0.05 ± 0.65 × 10^6 M^-1; affinity (ITC) ([6]; 22-mer quadruplex): 8.4 × 10^6 M^–1; binding affinity (ITC) ([8]; duplex DNA): 5.0 × 10^4 M^–1; pIC50 ([14]; 72 h, read-out: IC50 at 72 h): 4.20; sub-G1 phase accumulation ([15]; control 0.2%): 7.3%; G2/M phase arrest (G2) [15]: 15.8%; apoptotic cells (Annexin V–FITC positive cells) [16]: 74%
CN1CCN(c2ccc3nc(CN4C(=O)c5ccc6c7c(ccc(c57)C4=O)C(=O)N(Cc4nc5ccc(N7CCN(C)CC7)cc5[nH]4)C6=O)[nH]c3c2)CC1 [BBZ-AROCH2, 2,7-Bis((6-(4-methylpiperazin-1-yl)-1H-benzo[d]imidazol-2-yl)methyl)benzo[lmn]-[3,8]-phenanthroline-1,3,6,8(2H,7H)-tetraone]	3.41 ± 0.22 × 10^6 M^-1	0.89 ± 0.11 × 10^6 M^-1	7 ± 0.7	9 ± 0.5	8 ± 0.4	10 ± 1.6	3.41	3.41 ± 0.22 10^6 M^–1	0.89 ± 0.11 10^6 M^–1	0.88 ± 0.63 10^6 M^–1	1.4 × 10^6 M^–1	3.5	0.4 × 10^6 M^–1	4.26	< 4.30	4.10	4.13	4.03	4.06	< 4.00	Ka [3]: 0.88 ± 0.63 × 10^6 M^-1; pIC50 ([14]; 72 h, read-out: IC50 at 72 h): < 4.00; G2/M phase arrest (G2) [15]: 19.1%; apoptotic cells (Annexin V–FITC positive cells) [16]: 40%
CN1CCN(CCCN2C(=O)c3ccc4c5c(ccc(c35)C2=O)C(=O)N(CCCN2CCN(C)CC2)C4=O)CC1 [ALI-C3, 2,7-Bis(3-(4-methylpiperazin-1-yl)propyl)benzo[lmn][3,8]phenanthroline-1,3,6,8 (2H,7H)tetraone]	6.35 ± 0.26 × 10^6 M^-1	0.61 ± 1.82 × 10^6 M^-1	9 ± 1.2	11 ± 0.6	5 ± 0.8	7 ± 0.5	6.35	6.35 ± 0.26 10^6 M^–1	0.61 ± 1.82 10^6 M^–1	0.03 ± 0.10 10^6 M^–1	8.7 × 10^6 M^–1	87.0	0.1 × 10^6 M^–1	4.77	< 4.30	5.74	5.85	5.62	5.68	4.91	pIC50 ([14]; 72 h, read-out: IC50 at 72 h): 5.05; G2/M phase arrest (G2) [15]: 15.7%; apoptotic cells (Annexin V–FITC positive cells) [16]: 35%
